{"source": "ChEMBL document CHEMBL1144108", "about": "“Annocherin and (2,4)-cis- and trans-annocherinones, monotetrahydrofuran Annonaceous acetogenins with a C-7 carbonyl group from Annona cherimolia seeds” (J Nat Prod, 1999)", "key": {"A498 [1]": {"tested_on": "A498", "experiment": "Selectivity for human A498 cells over human HT29 cells", "type": "functional"}, "[2]": {"experiment": "Toxicity to brine shrimp larvae", "type": "organism-based", "settings": "artemia salina, in vivo"}, "MCF7": {"tested_on": "MCF7", "experiment": "Cytotoxicity against human MCF7 cells after 7 days by MTT assay", "type": "functional", "settings": "MCF7, 168 h, read-out: ED50 (the source's name)", "summary_of_the_method": "(§1)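 Seven-day in vitro MTT cytotoxicity assay run at the Purdue Cancer Center Cell Culture Laboratory to standard protocols. Lines: A-549 lung carcinoma, MCF-7 breast carcinoma, HT-29 colon adenocarcinoma, A-498 kidney carcinoma, PC-3 prostate adenocarcinoma, MIA PaCa-2 pancreatic carcinoma. Adriamycin served as positive control.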"}, "A549": {"tested_on": "A549", "experiment": "Cytotoxicity against human A549 cells after 7 days by MTT assay", "type": "functional", "settings": "A549, 168 h, read-out: ED50 (the source's name)", "summary_of_the_method": "as §1"}, "PC-3": {"tested_on": "PC-3", "experiment": "Cytotoxicity against human PC-3 cells after 7 days by MTT assay", "type": "functional", "settings": "PC-3, 168 h, read-out: ED50 (the source's name)", "summary_of_the_method": "as §1"}, "MIA PaCa-2 [3]": {"tested_on": "MIA PaCa-2", "experiment": "Selectivity for human A498 cells over human MIA PaCa2 cells", "type": "functional"}, "MIA PaCa-2 [4]": {"tested_on": "MIA PaCa-2", "experiment": "Cytotoxicity against human MIA PaCa2 cells after 7 days by MTT assay", "type": "functional", "settings": "MIA PaCa-2, 168 h, read-out: ED50 (the source's name)", "summary_of_the_method": "as §1"}, "A498 [5]": {"tested_on": "A498", "experiment": "Cytotoxicity against human A-498 cells after 7 days by MTT assay", "type": "functional", "settings": "A498, 168 h, read-out: ED50 (the source's name)", "summary_of_the_method": "as §1"}, "HT-29": {"tested_on": "HT-29", "experiment": "Cytotoxicity against human HT-29 cells after 7 days by MTT assay", "type": "functional", "settings": "HT-29, 168 h, read-out: ED50 (the source's name)", "summary_of_the_method": "as §1"}}}
{"molecule": "CCCCCCCCCCCC[C@H](O)[C@@H]1CC[C@@H]([C@@H](O)CCCCCCCC(O)CC[C@@H](O)CC2=C[C@H](C)OC2=O)O1", "note": "(some centres undefined)", "values": [{"measurement": "Selectivity ratio", "setting": "A498 [1]", "result": 1000}, {"measurement": "LC50", "setting": "[2]", "result": 0.0125, "unit": "mg/L"}, {"measurement": "EC50", "setting": "MCF7", "result": 0.011, "unit": "mg/L"}, {"measurement": "EC50", "setting": "A549", "result": 1.63, "unit": "mg/L"}, {"measurement": "EC50", "setting": "PC-3", "result": 1.32, "unit": "mg/L"}, {"measurement": "Selectivity ratio", "setting": "MIA PaCa-2 [3]", "result": 1000}, {"measurement": "EC50", "setting": "MIA PaCa-2 [4]", "result": 0.001, "unit": "mg/L"}, {"measurement": "EC50", "setting": "A498 [5]", "result": 2.96, "unit": "mg/L"}, {"measurement": "EC50", "setting": "HT-29", "result": 0.001, "unit": "mg/L"}]}
{"molecule": "CCCCCCCCCCCC[C@H](O)[C@@H]1CC[C@@H]([C@@H](O)CCCCCCCC(=O)CC[C@@H](O)CC2=C[C@H](C)OC2=O)O1", "note": "[ANNOCHERIN]", "values": [{"measurement": "Selectivity ratio", "setting": "A498 [1]", "result": 161}, {"measurement": "LC50", "setting": "[2]", "result": 0.137, "unit": "mg/L"}, {"measurement": "EC50", "setting": "MCF7", "result": 0.308, "unit": "mg/L"}, {"measurement": "EC50", "setting": "A549", "result": 1.67, "unit": "mg/L"}, {"measurement": "EC50", "setting": "PC-3", "result": 0.862, "unit": "mg/L"}, {"measurement": "Selectivity ratio", "setting": "MIA PaCa-2 [3]", "result": 131}, {"measurement": "EC50", "setting": "MIA PaCa-2 [4]", "result": 2.88, "unit": "mg/L"}, {"measurement": "EC50", "setting": "A498 [5]", "result": 0.022, "unit": "mg/L"}, {"measurement": "EC50", "setting": "HT-29", "result": 3.54, "unit": "mg/L"}]}
{"molecule": "COc1cccc2c1C(=O)c1c(O)c3c(c(O)c1C2=O)C[C@@](O)(C(=O)CO)C[C@@H]3O[C@H]1C[C@H](N)[C@H](O)[C@H](C)O1", "note": "[DOXORUBICIN]", "values": [{"measurement": "EC50", "setting": "MCF7", "result": 0.129, "unit": "mg/L"}, {"measurement": "EC50", "setting": "A549", "result": 0.0043, "unit": "mg/L"}, {"measurement": "EC50", "setting": "PC-3", "result": 0.0499, "unit": "mg/L"}, {"measurement": "EC50", "setting": "MIA PaCa-2 [4]", "result": 0.00101, "unit": "mg/L"}, {"measurement": "EC50", "setting": "A498 [5]", "result": 0.0156, "unit": "mg/L"}, {"measurement": "EC50", "setting": "HT-29", "result": 0.0168, "unit": "mg/L"}]}
